Blank lines part the entries; values can stand above or below the molecule they belong to. Primed or numbered codes have the meaning given here. Ends that are not written are not given here. FITC′ = fluorescein isothiocyanate
Experiments:
[1] = tested on: GST-GR25 / TDP-43; experiment: Sedimentation of GST-GR25 with TDP-43 and NTRs; type: biochemical; conditions: anti-GST western blot, three independent experiments
Procedure, shortened: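 1 µM TDP-43-MBP-His was Tev-cleaved (20 µg/ml His-Tev, 60 min, 30°C) with or without equimolar GST-tagged DPR and/or NTRs. Samples were centrifuged 15 min at 21,000 g, 4°C. Equal volumes of supernatant and pellet were analysed by anti-GST western blot.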

[2] = tested on: TNPO1 (His-TNPO1); experiment: SDD-AGE oligomer formation, TNPO1; type: biochemical; conditions: 10-fold molar excess: 2 μM importin, 20 μM TMR-DPR, pH 7.5, 200 mM NaCl, 1 h RT
[3] = tested on: Impα3 (His-Impα3); experiment: SDD-AGE oligomer formation, Impα3; type: biochemical, rat; conditions: 10-fold molar excess: 2 μM importin, 20 μM TMR-DPR, pH 7.5, 200 mM NaCl, 1 h RT
[4] = tested on: TNPO3; experiment: Pull-down from HeLa cytosol, TNPO3; type: binding; conditions: biotinylated peptide, western blot
Procedure, shortened: (§1)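 It was cleared at 21,000 g, 4°C. Cytosol was incubated under physiological buffer conditions with biotinylated DPR peptides immobilized on ovalbumin-blocked streptavidin beads, and bound NTRs were detected by western blot.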

[5] = tested on: GCR2-GFP2 reporter in HeLa cells; experiment: Diffusion of reporter without NLS into nucleus; type: cell-based; conditions: 10 µM TMR-GR25, 2 h; three independent experiments, 43-102 cells
[6] = tested on: Impb; conditions: FRET sensors and bead Halo assays; ref Hayes et al., 2019; cited from earlier work
[7] = tested on: Imp7; experiment: Pull-down from HeLa cytosol, Imp7; type: binding; conditions: biotinylated peptide, western blot
Procedure, shortened: (§2)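 Biotin-DPR bait (5 μg per 10 μl beads) immobilised overnight with 2 mg/ml ovalbumin. Prey bound in B-buffer with 2 mg/ml BSA, washed without BSA, eluted in 2× SDS loading buffer. Two independent replicates.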

[8] = target: T1, TNPO1 (Homo sapiens, UniProt Q92973); experiment: Pull-down from HeLa cytosol, TNPO1; type: binding; conditions: biotinylated peptide, western blot
T1 sequence (Q92973 1-898): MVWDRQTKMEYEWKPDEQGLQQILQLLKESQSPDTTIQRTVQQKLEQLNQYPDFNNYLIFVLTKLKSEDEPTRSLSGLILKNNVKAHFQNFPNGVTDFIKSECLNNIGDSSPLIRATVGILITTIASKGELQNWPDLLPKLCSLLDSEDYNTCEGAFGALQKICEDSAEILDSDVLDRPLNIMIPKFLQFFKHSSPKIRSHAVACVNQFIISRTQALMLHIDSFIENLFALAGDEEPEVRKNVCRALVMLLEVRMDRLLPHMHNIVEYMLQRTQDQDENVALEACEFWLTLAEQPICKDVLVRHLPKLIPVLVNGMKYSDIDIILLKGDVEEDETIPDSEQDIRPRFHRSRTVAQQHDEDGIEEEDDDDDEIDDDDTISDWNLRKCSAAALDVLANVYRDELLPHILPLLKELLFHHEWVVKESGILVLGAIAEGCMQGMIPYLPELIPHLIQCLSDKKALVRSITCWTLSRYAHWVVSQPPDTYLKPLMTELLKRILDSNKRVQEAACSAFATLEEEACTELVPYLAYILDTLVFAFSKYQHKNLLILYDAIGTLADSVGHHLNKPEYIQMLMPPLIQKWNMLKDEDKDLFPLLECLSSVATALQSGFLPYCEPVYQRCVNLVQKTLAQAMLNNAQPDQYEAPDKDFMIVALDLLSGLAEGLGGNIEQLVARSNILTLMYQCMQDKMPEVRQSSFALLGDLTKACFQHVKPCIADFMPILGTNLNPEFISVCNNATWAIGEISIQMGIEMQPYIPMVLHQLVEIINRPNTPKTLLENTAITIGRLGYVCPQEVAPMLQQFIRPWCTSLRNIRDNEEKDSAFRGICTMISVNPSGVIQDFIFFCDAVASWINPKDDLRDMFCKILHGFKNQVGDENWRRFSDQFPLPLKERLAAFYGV
Procedure, shortened: as §1

[9] = tested on: TDP-43 (TDP-43-Tev-MBP/MBP-Tev-TDP-43-GFP); experiment: TDP-43 condensate formation with DPRs, microscopy; type: biochemical; conditions: TMR-labeled DPR, equimolar (1x) or two-fold (2x), 2 μM TDP-43/TDP-43-GFP, Tev cleavage, 200 mM NaCl, pH 7.5
Procedure, shortened: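 Size-exclusion-purified TDP-43-MBP-His (2 μM) was mixed with substoichiometric MBP-TDP-43-GFP-His (1:4–1:5). Condensates were imaged by laser scanning confocal microscopy.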

[10] = tested on: Impα3; experiment: Pull-down with purified Impα3; type: binding, rat; conditions: biotinylated peptide, purified Impα3, pH 7.5, 200 mM NaCl
Procedure, shortened: (§3)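 Streptavidin beads were blocked with 20 mg/ml ovalbumin, then loaded overnight with 5 µg biotinylated DPR peptide per reaction. 5 µg purified prey protein was added in 50 mM Tris pH 7.5, 200 mM NaCl, 1 mM MgCl2, 5% glycerol, 2 mM DTT, 2 mg/ml BSA. After washes, bound protein was eluted in SDS loading buffer and analysed by SDS-PAGE with Sypro-Ruby staining. Two independent replicates.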

[11] = tested on: GAPDH in HeLa cytosol; experiment: Sedimentation assay from HeLa cytosol, GAPDH; type: biochemical; conditions: highest GR/PR concentrations
[12] = tested on: Impα3; experiment: Pull-down from HeLa cytosol, Impα3; type: binding; conditions: biotinylated peptide, western blot
Procedure, shortened: as §2

[13] = tested on: Impβ; experiment: Pull-down from HeLa cytosol, Impβ; type: binding; conditions: biotinylated peptide, western blot
Procedure, shortened: as §2

[14] = tested on: nuclear import of GCR2-GFP2-cNLS in HeLa cells; experiment: Hormone-induced nuclear import assay, cNLS reporter; type: cell-based; conditions: 10 µM TMR-GR25, 2 h; three independent experiments, 14-61 cells
Procedure, shortened: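 HeLa cells were passaged at least twice in DMEM with 10% dialyzed FBS and expressed the GCR2-GFP2-MBP-cNLS reporter. They were pre-incubated 2 h with 10 µM TMR-labeled DPR peptide added once to serum-free imaging medium. Import was induced with 5 µM (final) dexamethasone, and spinning-disk live imaging ran 40–50 min at 2.5-min intervals. Only peptide-positive cells were quantified. N/C ratio is given as mean ± SEM of three experiments, with area under the curve compared by unpaired t test.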

[15] = tested on: Impβ (His-S-Impβ, in the absence of Impα); experiment: Sedimentation assay, Impβ alone; type: biochemical
Procedure, shortened: (§4)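 Protein was 1 µM purified NTR alone, or 500 nM Impα with 500 nM Impβ. Samples were centrifuged 15 min at 21,000 g, 4°C. Equal volumes of supernatant and pellet were analysed by SDS-PAGE with Sypro-Ruby stain or western blot.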

[16] = tested on: Impα1; experiment: Pull-down with purified Impα1; type: binding; conditions: biotinylated peptide, purified Impα1, Figure S1E
Procedure, shortened: as §3

[17] = tested on: GCR2-GFP2 reporter in cytoplasm; experiment: FRAP of cytoplasmic GCR2-GFP2 reporter; type: cell-based; conditions: 10 µM GR25, 2 h, dexamethasone; 34-38 cells, two independent experiments
[18] = tested on: CRM1; experiment: Sedimentation assay, CRM1; type: biochemical
Procedure, shortened: as §4

[19] = tested on: NTRs (importins) from HeLa cytosol; experiment: Pull-down from HeLa cytosol with biotinylated DPR, NTRs; type: binding; conditions: immobilized biotinylated peptide, western blot
Procedure, shortened: as §1

[20] = target: T2, TNPO1 (TEV-cleaved) (UniProt Q92973 1-898); experiment: fluorescence polarisation
T2 sequence (looked up): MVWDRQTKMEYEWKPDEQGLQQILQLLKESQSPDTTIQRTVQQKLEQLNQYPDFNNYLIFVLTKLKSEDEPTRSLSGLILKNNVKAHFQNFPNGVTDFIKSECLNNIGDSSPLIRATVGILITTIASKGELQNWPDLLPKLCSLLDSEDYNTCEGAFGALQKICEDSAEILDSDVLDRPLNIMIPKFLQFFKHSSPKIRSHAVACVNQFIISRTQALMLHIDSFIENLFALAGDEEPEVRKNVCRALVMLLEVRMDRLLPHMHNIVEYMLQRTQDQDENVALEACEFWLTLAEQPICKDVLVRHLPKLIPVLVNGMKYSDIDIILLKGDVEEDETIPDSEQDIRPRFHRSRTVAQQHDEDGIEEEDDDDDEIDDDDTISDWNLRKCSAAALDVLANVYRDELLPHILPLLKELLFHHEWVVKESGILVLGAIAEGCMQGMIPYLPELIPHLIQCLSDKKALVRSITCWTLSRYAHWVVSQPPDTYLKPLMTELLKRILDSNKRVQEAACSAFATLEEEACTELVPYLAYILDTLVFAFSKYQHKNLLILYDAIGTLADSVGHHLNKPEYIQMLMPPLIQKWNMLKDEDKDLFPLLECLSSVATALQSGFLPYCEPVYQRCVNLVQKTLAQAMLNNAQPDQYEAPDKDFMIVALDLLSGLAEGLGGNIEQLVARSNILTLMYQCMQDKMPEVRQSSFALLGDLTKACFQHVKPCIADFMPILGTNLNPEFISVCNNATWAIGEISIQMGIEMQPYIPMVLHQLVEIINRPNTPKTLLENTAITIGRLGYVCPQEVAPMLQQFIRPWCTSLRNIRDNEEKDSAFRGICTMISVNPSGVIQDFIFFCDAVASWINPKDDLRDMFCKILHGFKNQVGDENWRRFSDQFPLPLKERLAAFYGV

[21] = 10-fold molar excess of TMR-labeled DPR, n = 3
[22] = extremely high concentrations (up to 40x)

Molecule: GST-GR25: recombinant GST fusion of GR25
- solubility of GST-GR25 ([1]; absence of TDP-43): completely soluble
- solubility of GST-GR25 ([1]; presence of cleaved TDP-43): moved efficiently into the pellet fraction

Molecule: TMR-PR25: tetramethylrhodamine (TMR)-labeled PR25 (PRPRPRPRPRPRPRPRPRPRPRPRPRPRPRPRPRPRPRPRPRPRPRPRPR; also: TMR label, position not given here)
- oligomer formation of TNPO1 (SDS-resistant) [2]: oligomer formation
- oligomer formation of Impα3 (SDS-resistant) [3]: oligomer formation

Molecule: TMR-GR25: tetramethylrhodamine (TMR)-labeled GR25 (GRGRGRGRGRGRGRGRGRGRGRGRGRGRGRGRGRGRGRGRGRGRGRGRGR; also: TMR label, position not given here)
- oligomer formation of TNPO1 (SDS-resistant) [2]: oligomer formation
- oligomer formation of Impα3 (SDS-resistant) [3]: oligomer formation

Molecule: poly-GP: non-charged DPR species; in the experiments GP25 (GPGPGPGPGPGPGPGPGPGPGPGPGPGPGPGPGPGPGPGPGPGPGPGPGP; not fully specified; also: biotin, position not given here) [reference compound]
- TDP-43 condensate formation [9]: no effect
- oligomer formation of TNPO1 (SDS-resistant) [2]: not poly-GP
- oligomer formation of Impα3 (SDS-resistant) [3]: not poly-GP

B1: FITC-PR25 (peptide)
peptide: {FITC′}-PRPRPRPRPRPRPRPRPRPRPRPRPRPRPRPRPRPRPRPRPRPRPRPRPR
- Kd [20]: ~200 nM

Second part, led by results:

- binding in pull-down [4]: bound preferentially to poly-GR
- binding in pull-down [8]: bound preferentially to poly-GR
- direct binding in pull-down [10]: preferentially to poly-GR
- direct binding in pull-down [16]: preferentially to poly-GR
Molecule: poly-GR: arginine-rich dipeptide repeat protein species; in the experiments mostly GR25
- diffusion of reporter without NLS into nucleus (N/C ratio) [5]: only mildly affected
- direct binding to Impb in vitro [6]: direct binding
- binding in pull-down [7]: bound equally to both poly-GR and poly-PR
- TDP-43 condensate formation [9]: formation of condensates
- precipitation of GAPDH from HeLa cytosol [11]: not precipitated
- oligomer formation of TNPO1 (SDS-resistant) [2]: SDS-resis-tant oligomers
- binding in pull-down [12]: bound equally to both poly-GR and poly-PR
- binding in pull-down [13]: bound equally to both poly-GR and poly-PR
- nuclear import of cNLS reporter (N/C ratio) [14]: reduced nuclear import
- solubility of Impβ [15, 21]: remained mainly soluble
- precipitation of Impβ, titration [15, 22]: only partial or no precipitation
- oligomer formation of Impα3 (SDS-resistant) [3]: SDS-resis-tant oligomers
- mobility of GCR2-GFP2 reporter in cytoplasm (FRAP) [17]: unchanged
- solubility of CRM1 [18, 21]: remained mainly soluble
- precipitation of CRM1, titration [18, 22]: only partial or no precipitation

- binding in pull-down [19]: not to the non-charged control DPR GP25
Molecule: GP25: non-charged control DPR (GPGPGPGPGPGPGPGPGPGPGPGPGPGPGPGPGPGPGPGPGPGPGPGPGP; not fully specified; also: biotin, position not given here)

- Kd [20]: ~200 nM
B2: FITC-GR25 (peptide)
peptide: {FITC′}-GRGRGRGRGRGRGRGRGRGRGRGRGRGRGRGRGRGRGRGRGRGRGRGRGR

Source: publication PMC7814465 (Cell reports, 2020)
